# Test results from ChEMBL document CHEMBL5120741, “Small molecule-mediated induction of endoplasmic reticulum stress in cancer cells” (RSC Med Chem, 2021).
# Active and inactive are the calls of the source. The calls are words filed in the database; no cut-off is given here.
# Assays:
# HeLa [1] = test: Cytotoxicity against human HeLa cells assessed as cell killing at 30 uM after 24 hrs by MTT assay
# HeLa [2] = test: Cytotoxicity against human HeLa cells assessed as cell viability after 24 hrs by MTT assay; type: functional, cell-based
# In short: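 HeLa cells from NCCS incubated 24 h with compound across a concentration range (single-point screen at 30 μM); viability read by MTT assay; IC50 from dose-response; significance by two-way ANOVA.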
# HeLa [3] = test: Induction of ERstress in human HeLa cells assessed as increase in lipid level measured after 24 hrs by Oil-red-O staining analysis; type: functional, cell-based
# In short: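 Lipid content: HeLa cells exposed 24 h, stained with Oil Red O plus DAPI for nuclei, viewed by confocal microscopy against untreated control.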
# HeLa [4] = test: Induction of autophagy in human HeLa cells assessed as increase in LC3B level measured after 24 hrs by confocal microscopic analysis relative to control; type: functional
# In short: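 HeLa cells treated 24 h, fixed in paraformaldehyde, permeabilized with 0.1% Tween-20 buffer, anti-LC3B primary 4 h, Alexa Fluor 488 secondary, DAPI nuclei; confocal imaging, green signal as fold over control.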
# [5] = Induction of ERstress in human HeLa cells assessed as increase in IRE1-alpha expression level measured after 24 hrs by Western blot analysis relative to control; type: functional
# In short: (§1)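 HeLa cells treated 24 h, lysed, proteins separated by gel electrophoresis and immunoblotted for BiP, CHOP, IRE1α, PERK or caspase-12; expression given as fold change over untreated control.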
# HeLa [6] = test: Induction of autophagy in human HeLa cells assessed as increase in LC3-I/LC3-II ratio level measured after 24 hrs by Western blot analysis relative to control; type: functional
# In short: (§2)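 HeLa cells (NCCS) exposed to compound for 24 h, then lysed; cellular proteins resolved by gel electrophoresis and immunoblotted for LC3-I, LC3-II and Beclin. Band levels expressed as fold change versus untreated control cells. The LC3-I/LC3-II ratio is taken from the same blots and also expressed as fold over control.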
# [7] = Induction of ERstress in human HeLa cells assessed as increase in CHOP expression level measured after 24 hrs by confocal microscopic analysis relative to control; type: functional
# In short: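 After 24 h treatment, HeLa cells probed with anti-CHOP primary antibody (4 h), then Alexa Fluor 594 secondary; nuclei DAPI-stained; confocal imaging, red signal expressed as fold over untreated cells.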
# HeLa [8] = test: Induction of autophagy in human HeLa cells assessed as increase in beclin level measured after 24 hrs by Western blot analysis relative to control; type: functional
# In short: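 Western blot: HeLa cells treated 24 h, lysed, proteins resolved by gel electrophoresis and probed for Beclin; fold change versus untreated cells.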
# [9] = Induction of ERstress in human HeLa cells assessed as increase in caspase-12 expression level measured after 24 hrs by Western blot analysis relative to control; type: functional
# In short: as §1
# HeLa [10] = test: Induction of autophagy in human HeLa cells assessed as increase in LC3-1 level measured after 24 hrs by Western blot analysis relative to control; type: functional
# In short: as §2
# [11] = Induction of ERstress in human HeLa cells assessed as increase in BiP expression level measured after 24 hrs by Western blot analysis relative to control; type: functional
# In short: as §1
# [12] = Induction of ERstress in human HeLa cells assessed as increase in PERK expression level measured after 24 hrs by Western blot analysis relative to control; type: functional
# In short: as §1
# HeLa [13] = test: Induction of apoptosis in human HeLa cells assessed as increase in early apoptotic cells level measured after 24 hrs in presence of 50 uM of chloroquine by annexin-V-PI staining based flow cytometry (reference value: 1.26%); type: functional
# In short: (§3)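 Apoptosis by flow cytometry: HeLa cells treated 24 h alone or with 50 μM chloroquine, stained with Annexin V-FITC and propidium iodide; early and late apoptotic fractions reported as % cells.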
# [14] = Drug uptake in endoplasmic reticulum of human HeLa cells at 5 uM measured after 3 and 6 hrs by ER-tarcker dye based laser confocal microscopy; type: ADME, subcellular
# In short: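 HeLa cells given 5 μM compound (intrinsically green fluorescent) for 3 h and 6 h, ER counterstained with ER-Tracker Red, imaged by confocal laser scanning microscopy; colocalization quantified as Pearson's and Mander's coefficients.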
# HeLa [15] = test: Induction of autophagy in human HeLa cells assessed as increase in LC3-II level measured after 24 hrs by Western blot analysis relative to control; type: functional
# In short: as §2
# HeLa [16] = test: Induction of autophagy in human HeLa cells assessed as increase in beclin level measured after 24 hrs by confocal microscopic analysis relative to control; type: functional
# In short: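 Immunofluorescence: HeLa cells treated 24 h, anti-Beclin primary then Alexa Fluor 594 secondary, DAPI counterstain; confocal microscopy, red signal as fold versus untreated control.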
# HeLa [17] = test: Induction of apoptosis in human HeLa cells assessed as increase in late apoptotic cells level measured after 24 hrs by annexin-V-PI staining based flow cytometry (reference value: 0.08%); type: functional
# In short: as §3
# [18] = Induction of ERstress in human HeLa cells assessed as increase in CHOP expression level measured after 24 hrs by Western blot analysis relative to control; type: functional
# In short: as §1
# HeLa [19] = test: Induction of apoptosis in human HeLa cells assessed as increase in early apoptotic cells level measured after 24 hrs by annexin-V-PI staining based flow cytometry (reference value: 1.26%); type: functional
# In short: as §3
# HeLa [20] = test: Induction of apoptosis in human HeLa cells assessed as increase in late apoptotic cells level measured after 24 hrs in presence of 50 uM of chloroquine by annexin-V-PI staining based flow cytometry (reference value: 0.08%); type: functional
# In short: as §3
smiles,measurement,setting,value
O=S(=O)(N/N=C/c1c[nH]c2cc(Br)ccc12)c1ccc(Cl)cc1,cell killing at 30 µM,HeLa [1],> 60%
same,IC50,HeLa [2],18 µM
O=S(=O)(N/N=C/c1c[nH]c2cc(Br)ccc12)c1ccc(Br)cc1,Activity,HeLa [3],Active
same,cell killing at 30 µM,HeLa [1],> 60%
same,IC50,HeLa [2],16 µM
same,Activity,HeLa [4],Active
CN(C)c1cccc2c(S(=O)(=O)N/N=C/c3c[nH]c4cc(Br)ccc34)cccc12,fold change (FC),[5],1.8
same,fold change (FC),HeLa [6],3.8
same,Activity,HeLa [3],Active
same,fold change (FC),[7],1.7
same,fold change (FC),HeLa [8],2
same,fold change (FC),[9],1.4
same,cell killing at 30 µM,HeLa [1],> 60%
same,fold change (FC),HeLa [10],2.6
same,fold change (FC),[11],1.6
same,fold change (FC),[12],1.6
same,Activity,HeLa [13],28.6%
same,Drug uptake,[14],Active
same,fold change (FC),HeLa [15],10
same,fold change (FC),HeLa [16],8
same,Activity,HeLa [17],17.8%
same,IC50,HeLa [2],9 µM
same,fold change (FC),[18],1.6
same,Activity,HeLa [19],64.6%
same,fold change (FC),HeLa [4],5
same,Activity,HeLa [20],62%
COc1ccc(S(=O)(=O)N/N=C/c2c[nH]c3cc(Br)ccc23)cc1,cell killing at 30 µM,HeLa [1],> 60%
same,IC50,HeLa [2],19 µM
